# Assay outcomes: PubChem, several laboratories
# Most compounds without a hit are left out; they make up all but 0.74% or so of the library.
# Diaphorase inh: inhibits diaphorase or chemically oxidizes, flagging diaphorase assay artifacts. inhibition, % at 20 µM. hit rate 0.69% among 190,000. diaphorase resazurin-to-resorufin fluorescence, NADH, 16 min; bacterial (C. kluyveri) enzyme, not human;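 active = primary screen inhibition at 20 µM above a set limit, cut at about 50% in these data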
#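 Assay system: diaphorase enzyme from Clostridium kluyveri. Quantity: enzyme working solution with 0.14 U/mL diaphorase. Schedule: reaction incubation of 16 min at room temperature. Technique: resorufin fluorescence, excitation 544 nm, emission 590 nm. Controls: No-NADH positive control and DMSO neutral control.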
# HKDC1 inh: HKDC1 (human) hexokinase inhibition. Q2TB90. recombinant HKDC1, G6PDH/diaphorase resazurin coupled fluorescence. inhibition, % at 20 µM. hit rate 0.16% among 340,000;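 active = inhibition above about 35% when tested at 20 µM, limit read from the data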
# Target sequence (Q2TB90 whole entry, looked up): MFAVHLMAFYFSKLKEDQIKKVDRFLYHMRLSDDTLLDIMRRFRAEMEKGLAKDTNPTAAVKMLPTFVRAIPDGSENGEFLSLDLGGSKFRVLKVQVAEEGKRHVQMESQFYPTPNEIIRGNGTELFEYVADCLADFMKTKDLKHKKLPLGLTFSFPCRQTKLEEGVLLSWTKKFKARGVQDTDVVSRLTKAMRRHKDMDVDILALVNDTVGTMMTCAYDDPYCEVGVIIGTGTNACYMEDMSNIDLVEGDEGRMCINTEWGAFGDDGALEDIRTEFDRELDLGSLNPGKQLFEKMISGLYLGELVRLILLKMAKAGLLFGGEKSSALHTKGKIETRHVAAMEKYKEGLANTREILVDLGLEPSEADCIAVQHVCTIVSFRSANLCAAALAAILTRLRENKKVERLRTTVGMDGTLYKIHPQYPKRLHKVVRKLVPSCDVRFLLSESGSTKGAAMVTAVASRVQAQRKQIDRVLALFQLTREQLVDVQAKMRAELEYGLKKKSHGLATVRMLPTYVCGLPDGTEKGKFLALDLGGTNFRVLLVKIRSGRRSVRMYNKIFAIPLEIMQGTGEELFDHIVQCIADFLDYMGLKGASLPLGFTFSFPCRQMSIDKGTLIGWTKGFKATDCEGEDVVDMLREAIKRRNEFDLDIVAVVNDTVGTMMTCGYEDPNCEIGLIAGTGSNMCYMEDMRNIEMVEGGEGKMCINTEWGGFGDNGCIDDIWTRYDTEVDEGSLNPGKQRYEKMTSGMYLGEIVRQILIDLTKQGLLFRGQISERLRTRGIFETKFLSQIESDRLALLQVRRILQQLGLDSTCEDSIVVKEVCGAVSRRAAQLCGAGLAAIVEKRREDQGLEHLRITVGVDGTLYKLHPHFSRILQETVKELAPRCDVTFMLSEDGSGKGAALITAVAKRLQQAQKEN
#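 Material – in-house recombinant HK5 (HKDC1) enzyme · Quantity – HKDC1 at 5 µg/mL · Buffer or medium – pH 8.0 Tris buffer with 10 mM MgCl2 · Reagent – glucose with 1 mM ATP · Dosing – single 20 µM dose · Times – reaction time 90 min, room temperature, protected from light · Technique – resorufin fluorescence at 613 nm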
# Diaph act CS: counter-screen for diaphorase-based assays: diaphorase activators and chemical reducers; Diaphorase/resazurin coupled assay, resorufin fluorescence, 16 min; stronger effect = higher value; 1 = vehicle wells, 0 = NADH-free wells; activation factor at 20 µM; hit rate 0.005% among 190,000; AID 1229;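 active = diaphorase activity raised at least twofold by the compound at 20 µM; inactive = activation factor below 2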
#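 Assay system: Purified diaphorase enzyme from Clostridium kluyveri | Amount: Enzyme 0.07 U/mL final | Dosing: Compound 20 µM once, DMSO 1% | Timing: 16 min reaction at room temperature | Detection: Fluorescence, excitation 544 nm and emission 590 nm | Evaluation: Higher resorufin formation from activation or reduction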
# Arbovirus inh: blocks arbovirus infection; arbovirus infection cell-based antiviral screen; inhibition, % at 10 µM; hit rate 0.37% among 200,000; AID 1251; in the data active = inhibition above about 30%
# G6PDH counter: inhibits Leuconostoc G6PDH, flagging false hits in G6PDH-based assays; Purified L. mesenteroides G6PDH, diaphorase/resazurin coupled fluorescence, 45 min; inhibition, % at 5 µM; hit rate 0.12% among 200,000; AID 1020; in the data active = inhibition above about 50%
# Hits are given with their value; – = inactive; · = no result shown.
SMILES,Diaphorase inh,HKDC1 inh,Diaph act CS,Arbovirus inh,G6PDH counter
COCCn1c(-c2ccccc2Cl)nc2c(c(=O)c3ccccc3n2C)c1=O,–,–,–,31,–
O=C(CSc1n[nH]c(-c2cccnc2)n1)Nc1ccccc1[N+](=O)[O-],·,–,·,·,·
CN(C)S(=O)(=O)c1cccc(NC(=S)Nc2cccc3cnccc23)c1,·,–,·,·,·
Cn1c(=O)c2nc(SCCO)n(C)c2n(C)c1=O,·,–,·,·,·
Cc1noc(C)c1C(=O)OCC(=O)Nc1cc(Cl)ccc1Oc1ccccc1,–,–,–,47,–
NC(=O)c1ccnc2c(O)cccc12,·,–,·,·,·
CN(C1=C(NC(=O)c2ccccc2)C(=O)c2ccccc2C1=O)C1CCS(=O)(=O)C1 (stereo not drawn),59,·,–,–,–
CCOC(=O)c1c(NC(=O)C2C3CCC(O3)C2C(=O)O)sc(C)c1-c1ccc(C)cc1 (stereo not drawn),52,–,–,–,–
COCCNC(=S)Nc1ccc2nsnc2c1,53,–,–,–,–
COC(=O)c1cc2c(C)c(C)c3ccccn3c-2c1C(=O)OC,–,–,–,–,–
Nc1nc(-c2ccccc2)c(-c2ccc([N+](=O)[O-])cc2)s1,–,–,–,33,–
N#CC1=C2SCN(c3ccccc3)CN2C(=O)CC1c1ccccc1Cl (stereo not drawn),–,–,–,–,–
COC(=O)C(N)Cc1ccc(O)c(O)c1 (stereo not drawn),–,–,–,–,–
COc1cc(/C=N/Nc2nc(N3CCCC3)nc(N3CCCC3)n2)ccc1O,–,–,–,–,–
CCN(CC)S(=O)(=O)c1cc(NC(=O)COC(=O)c2c(C)noc2C)ccc1C,·,–,·,·,·
C=CCN(c1ccccc1OC)S(=O)(=O)c1cccc(C(=O)OCC(=O)c2c(N)n(C)c(=O)n(C)c2=O)c1,·,–,·,·,·
CCOc1nc(SC(C(C)=O)C(=O)Nc2ccccc2)nc(N(C)C)n1 (stereo not drawn),–,–,–,–,–
CCOc1ccc(C=NNc2ccc(S(=O)(=O)Nc3ccccc3C(=O)O)cc2[N+](=O)[O-])cc1,·,–,·,·,·
CCCCCCCCCC(=O)N[C@H](CN1CCOCC1)[C@H](O)c1ccccc1,·,–,·,·,·
O=C1CC(N2CCN(C3CC(=O)N(CCc4ccccc4)C3=O)CC2)C(=O)N1CCc1ccccc1 (stereo not drawn),–,–,–,–,–
Oc1ccc(Cn2ccnc2)c2cccnc12,54,–,–,–,–
Oc1ccc(CNc2ccc(F)cc2)c2cccnc12,77,–,–,–,–
Nc1ccc2c(c1)C(=O)C(=O)c1ccccc1-2,–,–,–,–,58
COc1ccc(N(C)C(=O)Nc2ccc3c(c2)nnn3C)cc1,–,–,–,–,–
COc1ccc(C(=O)COC(=O)C2COc3ccccc3O2)cc1F (stereo not drawn),·,–,·,·,·
SMILES,Diaphorase inh,HKDC1 inh,Diaph act CS,Arbovirus inh,G6PDH counter
Cn1c(-c2c(N)n(-c3ccccc3)c3nc4ccccc4nc23)nc2ccccc21,–,–,–,64,–
O=C1C=C(O)c2cccc(O)c2C1=O,·,–,·,·,·
NC(CSC1(c2cccc3ccccc23)c2ccccc2-c2ccccc21)C(=O)O (stereo not drawn),·,–,·,·,·
CC(=O)c1ccc(NC(=O)c2ccc(C)c(Br)c2)cc1,94,–,–,–,–
C=CCc1cccc(CNc2ccc(Br)cc2)c1O,–,–,–,–,–
O=C(Nc1scc(-c2cccs2)c1C(=O)O)c1cccs1,–,–,–,50,–
CCCCn1c2nc3ccccc3nc2c2c(=O)n(C(C)CC)cnc21 (stereo not drawn),–,–,–,–,–
CN(C)c1ccc(C(O)c2cc3ccccc3s2)cc1 (stereo not drawn),·,–,·,·,·
CCOC(=O)c1c(NC(=O)CSc2ncn[nH]2)sc(C)c1C,–,–,–,45,–
O=[N+]([O-])c1cc(CN2CCN(c3ccccc3)CC2)c(O)c2ncccc12,–,–,–,–,62
Cc1nc2c(C(=O)NCCC3=CCCCC3)c[nH]n2c(=O)c1Cl,54,–,–,–,–
CC(C)n1c(SCC(=O)N2c3ccccc3Sc3ccccc32)nc2c1c(=O)n(C)c(=O)n2C,76,–,–,–,–
COc1ccc(CCN=C(NS(=O)(=O)c2ccc(Cl)cc2)c2ccccc2)cc1,52,–,–,–,–
CCCn1c(SCC(=O)N2c3ccccc3Sc3ccccc32)nc2c1c(=O)n(C)c(=O)n2C,–,–,–,–,–
COC(=O)c1ccc(-c2ccc(C(c3c(C)[nH][nH]c3=O)c3c(C)[nH][nH]c3=O)o2)cc1,68,–,–,–,–
CC(=O)N(C1=C(N2CCOCC2)C(=O)c2ccccc2C1=O)c1ccc(C(=O)O)cc1,·,–,·,·,·
CCNC1=C(Cl)C(=O)c2ccccc2C1=O,–,–,–,–,–
CCOC(=O)C1=C(O)c2ccccc2C(=O)/C1=C\c1ccc(CC)cc1,–,59,–,–,–
CCC1(C)N([O-])C(C)=C(c2ccccc2)[N+]1=O (stereo not drawn),–,–,–,–,–
COc1cccc(OC)c1C(=O)NC(C)C12CC3CC(CC(C3)C1)C2 (stereo not drawn),–,–,–,43,–
O=C(Oc1c(CN2CCOCC2)cc(Cl)c2cccnc12)c1ccccc1F,50,–,–,–,–
CCc1nnc(N/N=C/c2cc(Br)c(O)cc2O)n1N,·,–,·,·,·
O=C(O)c1nn(CC(=O)N2CCN(c3ncc(C(F)(F)F)cc3Cl)CC2)c(=O)c2ccccc12,·,–,·,·,·
O=C(O)CSc1nnc(CNc2cccc(C(F)(F)F)c2)n1Cc1ccco1,–,–,–,34,–
CN(Cc1cc([N+](=O)[O-])c2cccnc2c1O)C1CCCCC1,–,·,–,–,–
SMILES,Diaphorase inh,HKDC1 inh,Diaph act CS,Arbovirus inh,G6PDH counter
COc1ccc(Cl)cc1NC(=O)C1CCN(C(=O)Nc2ccccc2)CC1,·,–,·,·,·
Cc1cccc2c1nc(-c1ccccc1)n1nnnc21,–,–,–,55,–
CC(C)N(C(=O)Nc1ccc2nsnc2c1)C(C)C,60,–,–,–,52
Cc1nnc2sc(SCc3ccccc3)nn2c1=O,–,·,–,–,–
Cn1cc(CN2CCN(c3ccccc3)CC2)c2ccccc21,–,–,–,36,–
O=C1CC(N2CCC(Cc3ccccc3)CC2)C(=O)N1CCc1ccccc1 (stereo not drawn),–,–,–,30,–
CC(NC(=O)c1ccc([N+](=O)[O-])o1)C12CC3CC(CC(C3)C1)C2 (stereo not drawn),·,–,·,·,·
O=C(N/N=C/c1c(O)n(-c2ccc(Cl)cn2)c(=O)c2ccccc12)c1ccncc1,59,–,–,–,–
Cc1cccc(OCC(=O)Nc2cccc(C(=O)Nc3ccccc3C(=O)O)c2)c1,–,–,–,55,–
O=S(=O)(Nc1ccc(-c2nnc(SCc3ccc(Cl)cc3)o2)cc1)c1ccccc1,–,–,–,31,–
Nc1ccc2c(c1)C(=O)c1ccccc1-2,·,–,·,·,·
